Most compounds without a hit are left out; they make up all but 3.1% or so of the library.
OX1R antag-1: OX1R (HCRTR1) antagonists, primary screen, fluorescence, CHO/OX1R cells, Fluo-8 calcium, orexin A. inhibition, % at 5 µM. 330,000 compounds, 0.43% hits. Fluo-8 calcium fluorescence. Orexin/Hypocretin receptor type 1 (Homo sapiens), O43613. AID 434989, 2010;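 active = inhibition above its plate's threshold, mean inhibition of all tested compounds on the plate plus 3 SD, cut at about 37% in these data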
GPR7 antagonist: GPR7 receptor antagonists, primary screen, cell-based, fluorescence, single concentration; GPR7-expressing cells, fluorescence antagonist assay; inhibition, % at 4.4 µM; 290,000 compounds, 1.1% hits; in the data active = inhibition above about 16%, passing the limit was not always enough;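 note: cells stimulated with the agonist NPW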
Target sequence (P48145 whole entry, looked up): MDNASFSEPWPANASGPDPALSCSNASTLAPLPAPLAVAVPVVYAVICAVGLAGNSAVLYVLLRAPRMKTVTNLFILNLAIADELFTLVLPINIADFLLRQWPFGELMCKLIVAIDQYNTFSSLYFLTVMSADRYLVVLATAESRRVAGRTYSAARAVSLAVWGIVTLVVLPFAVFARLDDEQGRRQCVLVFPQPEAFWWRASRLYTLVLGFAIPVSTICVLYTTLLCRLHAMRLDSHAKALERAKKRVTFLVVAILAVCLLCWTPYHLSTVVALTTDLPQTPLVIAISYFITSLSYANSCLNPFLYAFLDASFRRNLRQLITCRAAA
OX1R antag-2: antagonists of human orexin 1 receptor (OX1R); OX1R-expressing cells, FRET antagonist read-out; inhibition, % at 6.6 µM; 330,000 compounds, 1.8% hits; AID 485270, 2010; in the data active = inhibition mostly above about 38%, no sharp cut-off; inactive = mostly below about 40%
GalR3 antag: GalR3 antagonists in HEK293 cells, primary screen, cell-based, fluorescence readout. Galanin receptor type 3 (Homo sapiens), O60755. 360,000 compounds, 0.44% hits. inhibition, % at 3 µM. HEK293 GalR3-CNG cAMP membrane potential fluorescence; galR3 body fused to GalR1 C-terminus;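 active = inhibition above the screen-wide average plus 3 SD, cut at about 13% in these data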;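 note: forskolin and galanin both at EC90 stimulate the cells; cAMP rise reported by CNG channel membrane potential dye signal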
CHO parental Ca: ATP-evoked calcium signal inhibitors, parental CHO, primary screen, counter-screen for OX1R antagonist project, cell-based, fluorescence, Fluo-8 calcium dye | parental CHO-K1, ATP-induced calcium, Fluo-8 fluorescence | inhibition, % at 5.6 µM | 330,000 compounds, 0.63% hits;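 active = inhibition above that plate's mean sample inhibition plus 3 SD, cut at about 26% in these data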
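Test system: untransfected parental CHO cell line; also added: ATP stimulus; dosing: 5.6 µM, single dose; signal: calcium-sensitive Fluo-8 fluorescence; measure: percent inhibition of ATP-evoked calcium rise, normalized to controls; benchmarks: low control ATP plus DMSO, high control DMSO only; replication: one well per compound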
Each line names hits and unclear results; the compound was inactive in the other large screens.

S=C(NCc1cccs1)Nc1cc(Cl)cc(Cl)c1	CHO parental Ca 39
CCCC[C@@]1(C2CCCC2)Cc2cc(OCC(=O)O)c(Cl)c(Cl)c2C1=O	OX1R antag-2 43 (no result: GPR7 antagonist, GalR3 antag)
CCN(CC(=O)Nc1ccc(OC)cc1)C(=O)c1ccc2c(c1)NC(=O)C(C)S2 (stereo not given)	none (no result: GPR7 antagonist)
COc1ccc(OC)c(S(=O)(=O)Nc2ccccc2SC)c1	GPR7 antagonist 13.9
O=[N+]([O-])c1ccc(Sc2cccc[n+]2[O-])c2nonc12	GPR7 antagonist 20 (no result: OX1R antag-1, OX1R antag-2, CHO parental Ca)
OC1(c2ccc(OC(F)F)cc2)CSC(=Nc2cccnc2)N1Cc1ccco1 (stereo not given)	GPR7 antagonist 20 (no result: OX1R antag-1, OX1R antag-2, CHO parental Ca)
CN(Cc1ccccc1)C(=O)CN1C(=O)c2ccccc2C1=O	none
COc1ccc(-c2ccc3c(n2)CCCN3S(=O)(=O)c2c(C)noc2C)cc1	none (no result: OX1R antag-1, GPR7 antagonist, OX1R antag-2, CHO parental Ca)
Cc1c(C(=O)OCC(=O)Nc2ccc(S(N)(=O)=O)cc2)oc2c1ccc1ccccc12	CHO parental Ca 40.9
CC(C)OC(=O)NCCOC(=O)Nc1ccc(Cl)c(Cl)c1	CHO parental Ca 50.2
CC1CN(C(=O)COC(=O)CSc2ccc(C(N)=O)cc2[N+](=O)[O-])CC(C)O1 (stereo not given)	OX1R antag-2 73 (no result: GPR7 antagonist)
Cc1ccc(S(=O)(=O)c2cc3c(=O)n4ccccc4nc3n(CC3CCCO3)c2=N)cc1 (stereo not given)	none (no result: OX1R antag-1, OX1R antag-2, GalR3 antag, CHO parental Ca)
Cc1ccc(CN(C)C(=O)COC(=O)CSc2ccc(C(N)=O)cc2[N+](=O)[O-])cc1	OX1R antag-2 58 (no result: GPR7 antagonist)
CN1C(=O)S/C(=C/c2cccnc2)C1=O	OX1R antag-2 65
O=C(Nc1ccccc1Cl)N1CCCN(c2nc(-c3ccccc3)ns2)CC1	OX1R antag-2 74
COc1cccc(Nc2c([N+](=O)[O-])cncc2[N+](=O)[O-])c1	OX1R antag-2 75.9
CCCc1c(O)c2ccccc2[nH]c1=O	none
CC(C)C(=O)N1CCN(c2ccc(NC(=O)c3ccc([N+](=O)[O-])o3)cc2)CC1	OX1R antag-2 46
Cc1ccc(S(=O)(=O)N2CCCC2C(=O)NC2CCCCC2)cc1 (stereo not given)	OX1R antag-2 57
c1csc(COc2ccccc2CNC2CCCCC2)c1	GPR7 antagonist 23.8
N#Cc1cccc(S(=O)(=O)N2CCN(c3ccnc4cc(Cl)ccc34)CC2)c1	none
CCOC(=O)c1sc(NC(=O)C2CCC2)cc1C	none
COc1cccc(NC(=O)CCC2CCN(C(=O)C3CC=CCC3)CC2)c1 (stereo not given)	none
Cc1nc2ccc(N=NC3=C(O)CC(C)(C)CC3=O)cc2s1	OX1R antag-2 62
FC(F)Sc1ccc(NC(=S)NC2CCCC2)cc1	CHO parental Ca 60
CCOC(=O)c1ccc(NC(=S)N2CCSC2c2ccc(Br)cc2)cc1 (stereo not given)	OX1R antag-1 55, CHO parental Ca 46
Cc1ccsc1C(=O)C1CCCN(Cc2cccn2-c2ccc(Cl)cn2)C1 (stereo not given)	GPR7 antagonist 39.5
CCOC(=O)N1CCN(C(=O)CS(=O)(=O)c2cn(Cc3ccc(F)cc3)c3ccccc23)CC1	OX1R antag-2 62 (no result: GPR7 antagonist, GalR3 antag)
COc1ccc(NC(=O)NNC(=O)C(C)Oc2ccc3ccccc3c2)cc1OC (stereo not given)	none
COc1cc(CNc2ccc3[nH]c(=O)[nH]c3c2)cc(Br)c1OCC(=O)NC(C)(C)C	none
Cc1ccc2nc(SCC(=O)Nc3cccc([N+](=O)[O-])c3)[nH]c2c1	OX1R antag-1 53
Nc1ccccc1O	OX1R antag-2 32 (no result: GPR7 antagonist, GalR3 antag)
N#Cc1ccccc1S(=O)(=O)N1CCN(CC(=O)Nc2ccccc2C(=O)NC2CC2)CC1	none (no result: GPR7 antagonist)
COCCN1CCn2c(nc3cc([N+](=O)[O-])ccc32)C1	OX1R antag-2 40
O=C(COC(=O)c1ccccc1O)Nc1ccc2ccccc2c1	none (no result: GPR7 antagonist)
O=C(Nc1ccc(Cl)cc1)N1CCCN(c2ccc(C(F)(F)F)cc2[N+](=O)[O-])CC1	OX1R antag-1 57
CN(C)c1cccc2c(S(=O)(=O)NC(=O)[C@H]3O[C@@H](n4ccc(=O)[nH]c4=O)[C@H](O)[C@@H]3O)cccc12	none (no result: OX1R antag-1, GPR7 antagonist, OX1R antag-2, CHO parental Ca)
O=c1cc(/C=C/c2ccccc2)oc2c1ccc1ccccc12	OX1R antag-2 56
CCCCN(C)CC(O)Cn1cc(/C=C/C(=O)c2cccs2)c2ccccc21 (stereo not given)	none (no result: GalR3 antag)
COc1ccc(NC(=O)COc2ccc(/C=C/c3cccc[n+]3C)cc2OC)cc1	none
Cc1[nH]c2ccccc2c1/C=C/c1cc[n+](C)cc1	none (no result: OX1R antag-1, OX1R antag-2, CHO parental Ca)
